Compound activity as filed in PubChem.
Only some compounds are listed: those with a hit (about 1.8% of all), similar ones and a draw of the others.
A3G deaminase: APOBEC3G (human) deaminase inhibition. Q9HC16. recombinant A3G, ssDNA deamination FAM/TAMRA fluorescence. inhibition, % at 20 µM. 0.28% of 330,000 active. AID 493012;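 active = inhibition of at least 40% at 20 µM, with no more than 30% in the related APOBEC3A deaminase screen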
APOBEC3A inh: inhibitors of human APOBEC3A DNA deaminase; P31941; recombinant A3A, FAM/TAMRA ssDNA deamination fluorescence; inhibition, % at 20 µM; 0.41% of 330,000 active; AID 493011;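 active = at least 40% inhibition at 20 µM here, with at most 30% in a related deaminase screen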
PHOSPHO1 block: PHOSPHO1 (human) inhibition; recombinant PHOSPHO1, absorbance phosphatase assay; inhibition, % at 13.3 µM; 1.1% of 290,000 active; AID 1565; in the data active = inhibition above about 60%
pCIP destab: p/CIP protein destabilization; Q05BA5; F442A p/CIP-EGFP cells, EGFP fluorescence, 16 h; decrease of EGFP signal, % at 10 µM; 0.01% of 290,000 active;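 active = EGFP signal decrease of at least 30% at 10 µM or well 3 SD below plate mean, unless failing retest; inactive = the rest, including hits failing retest or dose response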
Target sequence (Q05BA5 1-1403): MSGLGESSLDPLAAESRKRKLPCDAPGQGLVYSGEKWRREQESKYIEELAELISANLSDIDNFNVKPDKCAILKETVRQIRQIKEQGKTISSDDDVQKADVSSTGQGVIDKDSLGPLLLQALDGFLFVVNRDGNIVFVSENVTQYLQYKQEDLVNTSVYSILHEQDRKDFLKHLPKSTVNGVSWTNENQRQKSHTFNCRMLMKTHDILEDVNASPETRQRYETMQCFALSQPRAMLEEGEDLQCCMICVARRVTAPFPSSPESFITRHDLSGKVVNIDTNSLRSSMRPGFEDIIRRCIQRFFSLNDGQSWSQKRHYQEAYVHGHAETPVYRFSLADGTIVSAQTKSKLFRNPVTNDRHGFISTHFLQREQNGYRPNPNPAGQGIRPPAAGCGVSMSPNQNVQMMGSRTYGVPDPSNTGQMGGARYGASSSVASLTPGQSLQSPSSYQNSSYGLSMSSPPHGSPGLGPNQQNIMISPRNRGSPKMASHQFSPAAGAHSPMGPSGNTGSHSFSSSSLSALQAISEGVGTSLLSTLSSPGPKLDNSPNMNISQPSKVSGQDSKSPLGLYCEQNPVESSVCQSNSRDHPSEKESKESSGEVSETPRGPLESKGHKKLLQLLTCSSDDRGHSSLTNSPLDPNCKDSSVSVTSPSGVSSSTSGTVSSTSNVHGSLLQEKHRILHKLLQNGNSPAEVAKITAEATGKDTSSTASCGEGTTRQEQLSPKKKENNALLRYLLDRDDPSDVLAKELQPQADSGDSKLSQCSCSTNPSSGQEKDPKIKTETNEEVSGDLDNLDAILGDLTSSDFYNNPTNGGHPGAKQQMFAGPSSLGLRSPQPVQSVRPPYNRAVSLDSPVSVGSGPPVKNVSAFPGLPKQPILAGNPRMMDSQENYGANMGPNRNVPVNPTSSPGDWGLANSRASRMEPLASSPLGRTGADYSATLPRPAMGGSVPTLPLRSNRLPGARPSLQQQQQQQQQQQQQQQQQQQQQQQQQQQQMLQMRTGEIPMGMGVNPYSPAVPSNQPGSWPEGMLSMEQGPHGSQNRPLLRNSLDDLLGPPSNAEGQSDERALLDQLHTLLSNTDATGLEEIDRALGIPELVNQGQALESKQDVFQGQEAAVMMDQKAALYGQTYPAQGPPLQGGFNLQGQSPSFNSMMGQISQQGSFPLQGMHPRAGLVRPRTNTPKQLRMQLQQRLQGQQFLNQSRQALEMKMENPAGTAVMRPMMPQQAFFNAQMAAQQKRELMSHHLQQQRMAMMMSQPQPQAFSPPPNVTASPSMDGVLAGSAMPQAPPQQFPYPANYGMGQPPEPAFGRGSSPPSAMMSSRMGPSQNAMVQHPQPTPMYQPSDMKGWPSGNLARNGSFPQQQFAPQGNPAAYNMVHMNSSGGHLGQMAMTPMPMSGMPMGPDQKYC
Tb MetRS inh: Trypanosoma brucei MetRS inhibition. purified T. brucei MetRS, ATP depletion, Kinase-Glo luminescence. inhibition, % at 11.9 µM. 0.4% of 360,000 active;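 active = inhibition above a per-plate cutoff of the control wells' mean inhibition plus 3 SD, cut at about 5.5% in these data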
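Dosing: 11.9 µM compound single dose, 0.9% DMSO; Assay system: purified T. brucei MetRS enzyme; Measured by: Kinase-Glo luciferase luminescence reporting remaining unconsumed ATP; Schedule: 15 min plus 2 h at 25 °C.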
APOBEC3G confirm: confirmation of human APOBEC3G DNA deaminase inhibitors. inhibition, % at 20 µM. 72% of 890 active. AID 493152. recombinant A3G ssDNA deaminase, UDG/FAM-TAMRA fluorescence. shares compounds with A3G deaminase;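 active = inhibition reaching a set limit in any replicate at 20 µM, the limit being 80% of the first screen's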
UDG ctr A3G: E. coli UDG inhibition in APOBEC3G counter-screen. shares compounds with A3G deaminase. UDG counterscreen, FAM/TAMRA oligo fluorescence. inhibition, % at 20 µM. 710 tested, under 10 active. AID 504715;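 active = compounds giving 40% or more inhibition at 20 µM in any one of the three replicates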;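 also: inhibitors lower the FAM signal released by uracil excision and alkaline cleavage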
Large screens that a line does not name were inactive (follow-up assays come after a bar, where shown).

O=C(CN1CCCC1)Nc1sc2c(c1C(=O)Nc1ccc(Br)cc1)CCC2	none
O=c1c2ccccc2n2c(=S)[nH]nc2n1-c1ccccc1	A3G deaminase 58 | APOBEC3G confirm 69 | UDG ctr A3G inactive
Cn1c(=O)c2ccccc2n2c(=S)[nH]nc12	A3G deaminase 44 | APOBEC3G confirm 70 | UDG ctr A3G inactive
CC(C)n1cc(CN2CCC(n3nccc3NC(=O)Cc3ccccc3)CC2)cn1	A3G deaminase 71 | APOBEC3G confirm inactive
Cc1ccc(C(=O)Nc2ccccc2C(=O)N2CCOCC2)cc1[N+](=O)[O-]	none
COCCCNC(=S)NCCc1ccc(F)cc1	none
CC(C)n1cc(CN2CCC(n3nccc3NC(=O)CCCc3ccccc3)CC2)cn1	none
Cc1ccc(S(=O)(=O)C(C#N)c2nc3ccccc3nc2N2CCCC2)cc1 (stereo not given)	A3G deaminase 45 | APOBEC3G confirm inactive | UDG ctr A3G inactive
S=c1[nH]nc(-c2ccccn2)n1/N=C/c1ccccc1	A3G deaminase 46 | APOBEC3G confirm 78 | UDG ctr A3G inactive
O=C(CNC(=O)N1CC(=O)Nc2ccccc21)Nc1cccc(F)c1	none
CCCc1nc(SCC(=O)Nc2nnc(CC)s2)c2c(=O)n(C)c(=O)n(C)c2n1	none
CCCCn1c(=O)c2ccccc2n2c(=S)[nH]nc12	A3G deaminase 40 | APOBEC3G confirm 71 | UDG ctr A3G inactive
O=C(c1ccccc1)n1c(=O)cc[nH]c1=O	none (no result: PHOSPHO1 block, pCIP destab)
COCCCNC(=S)NNC(=S)Nc1ccc(F)cc1F	A3G deaminase 55, PHOSPHO1 block 83 | APOBEC3G confirm 86 | UDG ctr A3G inactive
CCCCCCn1c(=O)c(-c2ccccc2)c(O)c2ccccc21	none
O=C(CN1CCN(CCC(=O)Nc2ccccc2F)CC1)Nc1ccc(F)cc1	none
O=C(Cc1cccc(NC(=O)C2CCN(C(=O)c3ccccc3)CC2)c1)Nc1cccc(C(=O)N2CCCCC2)c1	none (no result: A3G deaminase, APOBEC3A inh, PHOSPHO1 block, pCIP destab)
COc1ccc(N/N=C(/N=Nc2nc(C)cc(=O)[nH]2)c2ccccc2)cc1	none
CC(/C=N/n1c(-c2ccco2)n[nH]c1=S)=C\c1ccccc1	none
CCN(CC)S(=O)(=O)c1cccc(NC(=O)CSc2nc3ccccc3[nH]2)c1	none
CC(=O)Nc1ccc(S(=O)(=O)N2CCN(c3nc4ccccc4n3CC(C)C)CC2)cc1	none
COc1ccccc1NS(=O)(=O)c1cc(NC(=O)c2sccc2C)ccc1N1CCCC1	A3G deaminase 42 | APOBEC3G confirm active | UDG ctr A3G inactive
COCCN(C(=O)COC(=O)Cc1ccc(Cl)cc1Cl)c1c(N)n(Cc2ccccc2)c(=O)[nH]c1=O	A3G deaminase 43 (no result: PHOSPHO1 block, pCIP destab) | APOBEC3G confirm inactive
Cc1cc2c(cc1S(=O)(=O)CCC(=O)NC1CCCCC1C)OCC(=O)N2 (stereo not given)	none
Cc1nnc(NC(=O)CSc2nnc(-c3ccco3)n2C(C)C)s1	none
COCCCNC(=S)NNC(=S)Nc1ccccc1	A3G deaminase 42 | APOBEC3G confirm 72 | UDG ctr A3G inactive
CCCCCn1c(=O)c2ccccc2n2c(=S)[nH]nc12	A3G deaminase 43 | APOBEC3G confirm 76 | UDG ctr A3G inactive
O=C(NCCN1CCOCC1)C(=O)NCC1OCCN1S(=O)(=O)c1cc(F)ccc1F (stereo not given)	none
O=C(CN1CCN(Cc2ccccc2Cl)CC1)N/N=C/c1ccccn1	none
O=[N+]([O-])c1cccc(-c2n[nH]c(=S)n2-c2ccccc2)c1	none (no result: Tb MetRS inh)
Clc1ccc(N/N=C/c2cccnc2)cc1	A3G deaminase 40 | APOBEC3G confirm inactive | UDG ctr A3G inactive
O=c1c2cccc(Cl)c2nc2n1Cc1ccccc1-2	A3G deaminase 59, PHOSPHO1 block 81 | APOBEC3G confirm 55 | UDG ctr A3G inactive
CCn1c(CNC(=O)COc2ccc(C(C)C)cc2)nnc1SCC(=O)NC1CCCCC1C (stereo not given)	none
COc1ccccc1NS(=O)(=O)c1cc(NC(=O)c2cc[n+]([O-])cc2)ccc1N1CCCC1	A3G deaminase 44 | APOBEC3G confirm 34 | UDG ctr A3G inactive
O=C(CCNC(=O)c1ccco1)Nc1ccc(SC(F)F)cc1	none
C(=N\NC1=Nc2cccc3cccc1c23)/c1ccccc1	A3G deaminase 41 | APOBEC3G confirm inactive
Cc1noc(C)c1C(=O)NNc1ccc(C(C)C)cc1	A3G deaminase 46 | APOBEC3G confirm inactive | UDG ctr A3G inactive
COc1ccc(NCc2nnc(SCC(=O)c3ccc(OC)cc3)n2C)cc1	none
CCOC(=O)c1c(N)sn(-c2ccccc2C)c1=S	A3G deaminase 57, PHOSPHO1 block 96 | APOBEC3G confirm 54 | UDG ctr A3G inactive
Cc1ccc([C@@H]2C[C@H]3[C@@H](CN2S(=O)(=O)c2ccc(Cl)cc2)C(=O)C[C@@H](c2ccccc2)N3S(=O)(=O)c2ccc(C)cc2)cc1	none (no result: A3G deaminase, APOBEC3A inh, PHOSPHO1 block, pCIP destab)
Cc1ccccc1/C=N/n1c(-c2ccccn2)n[nH]c1=S	A3G deaminase 72 | APOBEC3G confirm 98 | UDG ctr A3G inactive
Oc1cc2c(cc1O)C1c3ccc(O)c(O)c3OCC1(O)C2 (stereo not given)	A3G deaminase 61 | APOBEC3G confirm 69
CS(=O)(=O)NNC(=O)c1cc2cc3ccccc3nc2s1	none
Cn1nnc(C(O)CNCc2cccs2)n1 (stereo not given)	none
CNc1n[nH]c(=S)s1	A3G deaminase 67 | APOBEC3G confirm 76 | UDG ctr A3G inactive
Cc1nn(CC(=O)Nc2ccc(Cl)c(S(=O)(=O)N(C)C)c2)c(C)c1[N+](=O)[O-]	none
Cc1ccc(S(=O)(=O)NCC(C)n2nc(C)nc2C)cc1 (stereo not given)	none
O=C(NCc1cc(Cl)cc(Cl)c1)c1ccc2nc([C@@H]3O[C@H](CO)[C@H](O)[C@H](O)[C@H]3O)[nH]c2c1	none (no result: A3G deaminase, APOBEC3A inh, PHOSPHO1 block, pCIP destab)
Cc1ccc(C)c(SCC(=O)NC2CCS(=O)(=O)C2)c1 (stereo not given)	none (no result: PHOSPHO1 block, pCIP destab)
S=c1[nH]nc(C2CCCCC2)n1/N=C/c1ccccn1	A3G deaminase 51 | APOBEC3G confirm 79 | UDG ctr A3G inactive
CSCCC(NC(N)=O)C(=O)Nc1ccc(F)c(Cl)c1 (stereo not given)	none
CCCCC(=O)Nc1sc(C(=O)N(CC)CC)c(C)c1C(=O)OC	A3G deaminase 68 | APOBEC3G confirm 68 | UDG ctr A3G inactive
S=c1[nH]nc(-c2ccccn2)n1/N=C/c1ccc(Cl)cc1	A3G deaminase 50 | APOBEC3G confirm 82 | UDG ctr A3G inactive
COc1cc(/C=N/n2cc(-c3ccccc3)[nH]c2=S)cc(OC)c1O	A3G deaminase 46 | APOBEC3G confirm 85 | UDG ctr A3G inactive
CC(/C=N/n1c(-c2ccccn2)n[nH]c1=S)=C\c1ccccc1	A3G deaminase 51 | APOBEC3G confirm 37 | UDG ctr A3G inactive
CC(C)=CCc1c(O)cc(O)c2c(=O)c3c(CC=C(C)C)c(O)ccc3oc12	none (no result: PHOSPHO1 block, pCIP destab, Tb MetRS inh)
Cn1c(=O)n(C)c2cc(S(=O)(=O)Nc3ccccc3C(=O)O)ccc21	A3G deaminase 56 | APOBEC3G confirm inactive
Cc1n[nH]c(=S)n1/N=C/c1c(O)ccc2ccccc12	A3G deaminase 46 | APOBEC3G confirm 85 | UDG ctr A3G inactive
